The test system of one test is PBMC. As to the kind of experiment: Effect on LPS stimulated TNF-alpha release from hPBMCs. Conditions: Homo sapiens. The class given is functional, cell-based. In outline: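 Human peripheral blood mononuclear cells incubated with inhibitor, then stimulated with LPS/IFNγ for 3 h; TNFα in supernatants quantified by ELISA.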
Test [1] deals with Mitogen-activated protein kinase 14 (Mus musculus, UniProt P47811). Briefly: Inhibition of murine Mitogen-activated protein kinase p38 alpha. The procedure, abridged:
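Phosphorylated His-tagged murine p38α MAP kinase (10 ng/well) assayed with immobilized GST-ATF-2 as substrate.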

The subject of a further test is Mus musculus. As to the kind of experiment: Compound was tested for the inhibition of TNF-alpha release after LPS stimulation in mice at a dose of 30 mg/kg, po. It is filed as functional. In outline: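 Mice given compound orally at 30 mg/kg; 1 h after dosing, LPS (20 mg/kg) injected iv. One hour later blood collected and TNFα measured by mouse-specific ELISA.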

A value given as a limit tells only on which side of the number the result lay.

Mitogen-activated protein kinase 14, sequence (P47811 whole entry): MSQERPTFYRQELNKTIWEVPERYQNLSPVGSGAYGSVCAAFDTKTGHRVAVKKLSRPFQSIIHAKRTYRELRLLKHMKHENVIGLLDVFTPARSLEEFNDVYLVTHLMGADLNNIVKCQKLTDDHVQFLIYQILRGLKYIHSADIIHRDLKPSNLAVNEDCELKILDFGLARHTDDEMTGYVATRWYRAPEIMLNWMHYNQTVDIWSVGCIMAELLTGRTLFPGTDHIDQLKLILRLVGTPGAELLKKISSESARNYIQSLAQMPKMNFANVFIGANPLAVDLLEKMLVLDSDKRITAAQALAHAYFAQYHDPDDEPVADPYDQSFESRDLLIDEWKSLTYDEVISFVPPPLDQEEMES

For the molecule `O=C1NCc2cc(NS(=O)(=O)c3ccccc3Cl)ccc2N1c1c(Cl)cccc1Cl`, the IC50 was 510 nM in the test with PBMC and 180 nM in test [1].

Regarding `O=C1NCc2cc(Nc3ccc(F)cc3F)ccc2N1c1c(Cl)cccc1Cl`, the IC50 with PBMC was found to be 290 nM; in test [1], 380 nM.

As for `O=C1NCc2cc(NS(=O)(=O)c3ccc(F)c(Cl)c3)ccc2N1c1c(Cl)cccc1Cl`, the IC50 is 84 nM in the test on PBMC and 34 nM in test [1].

Regarding `Cc1ccc(S(=O)(=O)Nc2ccc3c(c2)CNC(=O)N3c2c(Cl)cccc2Cl)cc1`, the IC50 is > 10000 nM with PBMC and 1800 nM in test [1].

As for `CN(c1ccc2c(c1)CNC(=O)N2c1c(Cl)cccc1Cl)S(=O)(=O)c1cc(Cl)ccc1Cl`, the IC50 came out at 1200 nM in the test with PBMC and 780 nM in test [1].

As for `O=C1NCc2cc(Sc3ccc(F)cc3F)ccc2N1c1c(Cl)cccc1Cl`, the IC50 in the test with PBMC came to 960 nM; in test [1], 470 nM.

Regarding `O=C(Nc1ccc2c(c1)CNC(=O)N2c1c(Cl)cccc1Cl)c1ccccc1`, the results for the IC50 (with PBMC; in test [1]) were 10000 nM and 8500 nM, respectively.

As to `O=C1NCc2cc(NS(=O)(=O)c3ccccc3)ccc2N1c1c(Cl)cccc1Cl`, the IC50 in the test on PBMC was 140 nM; in test [1], 53 nM.

In test [1], `O=C1NCc2cc(NS(=O)(=O)c3cc(Cl)ccc3O)ccc2N1c1c(Cl)cccc1Cl` yielded an IC50 of 570 nM.

In the case of `O=C1NCc2cc(NCc3ccccc3)ccc2N1c1c(Cl)cccc1Cl`, the IC50 in the test with PBMC worked out at 1200 nM; in test [1], 150 nM.

For `O=C1NCc2cc(NS(=O)(=O)c3cc(Cl)ccc3Cl)ccc2N1c1c(Cl)cccc1Cl`, the IC50 with PBMC came to 390 nM; in test [1], 100 nM.

Regarding `O=C1NCc2ccccc2N1c1c(Cl)cccc1Cl`, half-maximal inhibition in test [1] (IC50) required 11800 nM.

As to `COc1cc2c(-c3ccccc3)nc(=O)n(C(C)C)c2cc1N1CCOCC1`, inhibition in test [1] was half-maximal at 14000 nM (IC50).

Turning to `Cc1cc(OCCCN2CCOCC2)cc(C)c1N1C(=O)NCc2cc(NS(=O)(=O)c3ccc(F)c(Cl)c3)ccc21`, in the test on Mus musculus, at 30 mg/kg the inhibition in vivo was 42%.

Source of the values: ChEMBL document CHEMBL1146826, “A novel Pd-catalyzed cyclization reaction of ureas for the synthesis of dihydroquinazolinone p38 kinase inhibitors” (Bioorg Med Chem Lett, 2004).
